Results taken from ChEMBL document CHEMBL1240314, “Small-molecule inhibitor of p53 binding to mitochondria protects mice from gamma radiation” (2006).
Calls of active or inactive are those of the source.

Key:
BJ = assay: Induction of p21 mRNA expression in 5-fluorouracil-stimulated human BJ cells; assay type: functional, cell-based
How it was run: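 Wild-type and p53-deficient cell pairs stimulated with 5-FU ([…] as printed) or gamma irradiation (10 or 15 Gy); p21 mRNA quantified by real-time PCR; means ± s.d., n = 3.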

HEK-293T = assay: Antiapoptotic activity against Bax gene-induced apoptosis in human 293T cells transfected with pTZV3-CMV-Bax at 10 uM after 24 hrs; assay type: functional, cell-based
How it was run: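 Bax delivered by transient transfection of 293T and HT1080 cells with CMV-Bax construct (Lipofectamine Plus); compound at 10 mM as printed; apoptosis scored 24 h after transfection by annexin/PI staining on FACScan.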

Thymocyte = assay: Induction of p21 mRNA expression in mouse thymocytes

Measured: Activity

NS(=O)(=O)C#Cc1ccccc1
inactive: BJ | HEK-293T | Thymocyte
